EBI2 block: antagonists of human EBI2 receptor; P32249; EBI2 beta-arrestin recruitment, luminescence, 7a,25-OHC stimulated; inhibition, % at 5 µM; 360,000 tested, 0.81% active; AID 651636; in the data active = inhibition above about 38%;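 also: enzyme fragment complementation signal reports receptor beta-arrestin coupling in cells; 0% = agonist plus DMSO wells and 100% = wells without agonist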
APJ antag: blocks the human apelin receptor APJ. P35414. CHO-K1 APJ beta-arrestin complementation, luminescence. inhibition, % at 20 µM. 330,000 tested, 0.32% active. AID 2521;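 active = inhibition above about 40% at 20 µM, limit read from the data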;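 also: cells challenged with 10 nM apelin-13 agonist together with compound; plate controls were apelin-13 plus DMSO wells for no effect and DMSO wells lacking apelin-13 for full effect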
APJ agonist: APJ receptor agonism; activation, % at 20 µM; 330,000 tested, 0.11% active; CHO-K1 APJ PathHunter beta-arrestin, luminescence; 0% DMSO wells, 100% apelin; P35414;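 active = activation more than six SD over the plate average, tested at 20 µM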;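 also: 0% = DMSO alone and 100% = apelin-13 at 10 nM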
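Assay system: CHO-K1 APJ beta-arrestin complementation cell line / Compound: single test compound dose, 20 µM final, 1% DMSO / Times: overnight seeding, 90 min compound at 25 °C, 1 h detection / Technique: beta-gal luminescence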
Beta2AR agonist: agonists of human beta-2 adrenergic receptor inducing internalization | P07550 | 340,000 tested, 0.43% active | response, % (concentration not given with the values) | Am2.2-beta2AR cells, FAP receptor internalization, flow cytometry | AID 504454;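 active = response above a set limit, near 3 SD of response in nonfluorescent compounds, cut at about 42% in these data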
Target sequence (P07550 whole entry, looked up): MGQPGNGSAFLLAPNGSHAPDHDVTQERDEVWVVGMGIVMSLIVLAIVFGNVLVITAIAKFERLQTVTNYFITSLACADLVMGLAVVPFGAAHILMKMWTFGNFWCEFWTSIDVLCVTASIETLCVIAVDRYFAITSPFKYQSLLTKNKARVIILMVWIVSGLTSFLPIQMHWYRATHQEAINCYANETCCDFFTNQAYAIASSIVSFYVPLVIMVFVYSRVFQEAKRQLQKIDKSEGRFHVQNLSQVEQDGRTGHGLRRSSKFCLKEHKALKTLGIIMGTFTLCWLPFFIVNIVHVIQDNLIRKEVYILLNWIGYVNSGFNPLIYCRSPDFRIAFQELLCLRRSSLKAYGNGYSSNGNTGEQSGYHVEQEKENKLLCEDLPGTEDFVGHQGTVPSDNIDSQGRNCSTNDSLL
CCR6 antagonist: antagonists of human CCR6 receptor; P51684; CHO-K1 CCR6 PathHunter beta-arrestin, luminescence, CCL20-stimulated; inhibition, % at 20 µM; 340,000 tested, 0.49% active; AID 493098;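 active = compounds whose inhibition of the agonist-driven luminescence signal at 20 µM reaches about 50%, limit read from the data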;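 also: cells stimulated with CCL20 at 14 nM final; plate controls were DMSO with CCL20 for no effect and DMSO without agonist for full effect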
CXCR6 block: CXCR6 (human) receptor inhibition; O00574; CHO-K1 PathHunter CXCR6 beta-arrestin, luminescence; inhibition, % at 20 µM; 360,000 tested, 0.36% active; in the data active = inhibition above about 34%, passing the limit was not always enough;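 also: antagonist mode with CXCL16 agonist at 10 nM final; 0% = 10 nM CXCL16 with DMSO and 100% = unstimulated wells without agonist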
Target sequence (O00574 whole entry, looked up): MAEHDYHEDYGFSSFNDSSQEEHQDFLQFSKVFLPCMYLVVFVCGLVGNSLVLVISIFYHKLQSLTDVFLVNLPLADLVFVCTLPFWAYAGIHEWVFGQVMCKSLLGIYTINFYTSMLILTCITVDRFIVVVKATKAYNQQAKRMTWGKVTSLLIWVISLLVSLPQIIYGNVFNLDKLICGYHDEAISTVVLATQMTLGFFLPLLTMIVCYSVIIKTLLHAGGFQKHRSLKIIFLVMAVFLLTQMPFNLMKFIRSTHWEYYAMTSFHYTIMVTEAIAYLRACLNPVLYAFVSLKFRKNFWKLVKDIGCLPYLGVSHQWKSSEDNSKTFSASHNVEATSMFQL
APJ antag confirm: confirmation of human APJ apelin receptor antagonists; APJ beta-arrestin recruitment, luminescence, antagonist mode; inhibition, % at 20 µM; 950 tested, 66% active; shares compounds with APJ antag; in the data active = inhibition above about 50%
* = called active by the depositor; / = not tested or not shown. Rows were chosen to be rich in hits. Some 1.8% of all compounds tested hit in one or more screens of this group.

SMILES | EBI2 block | APJ antag | APJ agonist | Beta2AR agonist | CCR6 antagonist | CXCR6 block | APJ antag confirm
COc1ccc(C2c3ccc(O)cc3Oc3ncn(Cc4ccco4)c(=N)c32)cc1OC (configuration not stated) | -0.6 | -15.3 | -3.3 | -3.0 | 13.9 | -0.2 | /
CC1C(O)=C(c2ccccc2)P(=O)(Cc2ccccc2)C1C (configuration not stated) | -3.6 | / | / | / | / | -2.1 | /
CSc1ncccc1C(=O)Nc1cccc(S(=O)(=O)N2CCCCCC2)c1 | 5.0 | 14.9 | -2.6 | 9.0 | 13.0 | 9.5 | /
CC(=O)NC(c1ccccc1)c1cc(Cl)c2cccnc2c1O (configuration not stated) | 9.4 | -6.3 | -6.2 | 1.6 | 9.4 | 6.4 | /
Cc1ccc(C(=O)COC(=O)c2cnccn2)cc1[N+](=O)[O-] | 5.7 | 45.6* | -6.2 | 4.4 | 28.1 | 7.9 | 65.1*
COc1ccc(/C=N/NC(=O)c2ccc[nH]2)cc1 | 13.3 | -4.7 | -0.3 | 3.0 | 0.3 | 2.4 | /
Cc1c(C)c2ccc(OCC(=O)NCCc3c[nH]c4ccccc34)cc2oc1=O | 25.7 | / | / | / | / | 1.4 | /
COc1ccc(/C=N/Nc2ccc(C(=O)O)cc2)c(OC)c1OC | -14.5 | -8.7 | 1.0 | 17.2 | 1.6 | -8.4 | /
NC(=O)c1ccccc1OCC(=O)N1CCC(Cc2ccccc2)CC1 | -6.5 | 42.9* | -0.6 | -4.4 | 8.2 | -0.6 | -31.9
O=C(NN1C(=O)/C(=C/c2ccc(O)c([N+](=O)[O-])c2)SC1=S)c1ccccc1Cl | 15.1 | 46.8* | -9.7 | 6.8 | 54.0* | 39.0* | 68.8*
Cc1ccc(/C=C/C(=O)OCC(=O)NCCN2C(=O)CSC2=O)o1 | -0.7 | 6.4 | 0.1 | -2.0 | 0.2 | 2.1 | /
COc1ccc(Cc2c(-c3ccccc3)nc3ccc(Br)cn23)c(C)c1 | -7.5 | / | / | / | / | 1.4 | /
Cc1ccc(C(=O)COC(=O)CCC(=O)NC2CCCCC2)cc1[N+](=O)[O-] | -1.2 | 49.1* | -9.5 | -8.3 | 26.6 | 21.6 | 35.0
CC1CCN(S(=O)(=O)c2ccc(C(=O)N3CCCC(C(F)(F)F)C3)cc2)CC1 (configuration not stated) | -12.7 | -43.0 | -8.2 | 3.0 | 7.4 | -6.0 | /
Cc1ccc(S(=O)(=O)Nc2nc3ccccc3nc2Nc2cccc(S(=O)(=O)N3CCCC3)c2)cc1 | -17.6 | 73.7* | -0.6 | -20.6 | 2.4 | 6.7 | 1.0
O=C(NCC1CCCO1)c1ccc(Cl)c(NS(=O)(=O)c2ccc(F)cc2)c1 (configuration not stated) | -0.2 | / | / | / | / | -0.1 | /
O=C(CCCC(=O)Nc1cccc(Br)c1)N/N=C/c1cc([N+](=O)[O-])ccc1O | 13.6 | 48.7* | -20.5 | 7.3 | 43.1 | 37.7 | 71.5*
CCCCCCCCCCCCCCCC[N+](C)(C)CCN(Cc1ccc(OC)cc1)c1ncccn1 | -4.8 | 50.6* | -13.8 | 34.7 | 65.5* | 4.6 | 41.8
Cc1ccc(SSc2cc(C)ccc2N)c(N)c1 | 26.8 | 44.6* | -12.1 | 32.0 | 14.9 | 3.2 | 127.1*
COc1cccc(/C=C/c2ccc3cccc(O)c3n2)c1 | 35.5 | 45.3* | -10.6 | 13.5 | 62.3* | 34.8 | 88.3*
COc1ccc(C(=O)NC(=S)Nc2cccc(Cl)c2N2CCOCC2)cc1[N+](=O)[O-] | 41.7* | 81.2* | -10.1 | -9.6 | 33.2 | 26.9 | 55.4*
O=C(N/N=C/c1ccc(-c2ccccc2[N+](=O)[O-])o1)c1cncc(Br)c1 | -0.9 | -22.4 | 3.7 | -4.9 | 22.6 | 6.2 | /
Cc1ccc(-c2c(C(=O)N/N=C/c3cccc(Cl)c3)nnn2-c2nonc2N)cc1 | 17.3 | 52.9* | -8.1 | 1.6 | 18.4 | 8.9 | 62.4*
C/C(=N\NC(=O)COc1ccccc1-c1ccccc1)c1cccnc1 | 2.4 | -8.4 | 3.7 | -5.3 | 6.5 | -0.6 | /
O=C(O)CCCCCCCCCCCNC(=O)NC12CC3CC(CC(C3)C1)C2 | -3.5 | 3.0 | -1.6 | 0.6 | 1.2 | -7.3 | /
SMILES | EBI2 block | APJ antag | APJ agonist | Beta2AR agonist | CCR6 antagonist | CXCR6 block | APJ antag confirm
COc1ccc(OC)c(NS(=O)(=O)c2ccc3[nH]c(=O)[nH]c3c2)c1 | -5.9 | / | / | / | / | -6.6 | /
C(=C\c1ccccc1)/CN1CCN(C(c2nnnn2C2CCCC2)C2CC2)CC1 (configuration not stated) | 25.2 | / | / | / | / | 8.0 | /
CCc1c(C)c(C#N)c2nc3ccccc3n2c1NC | 2.3 | -3.5 | -1.1 | 3.1 | 2.0 | -7.6 | /
Cc1[nH]n(C(N)=S)c(=O)c1N=Nc1ccc([N+](=O)[O-])cc1Cl | 17.2 | 51.5* | -6.4 | 11.7 | 60.3* | 41.7* | 80.4*
Cc1ccc(C(=O)CNc2ccccc2)cc1 | 7.3 | 44.2* | -15.2 | 1.9 | 83.0* | 47.2* | 110.3*
CC(C)Cc1ccc(/C=C/C(=O)N2CCCCC2)cc1 | 5.3 | 2.6 | -6.0 | 8.4 | 4.8 | -8.8 | /
CC1(C)C(c2ccccc2)=NC(c2ccc(Br)cc2)N1O (configuration not stated) | 20.2 | 76.7* | -10.7 | 5.9 | 57.6* | 33.8 | 32.6
O=C(CCC(=O)N1CCCC(Nc2ccccc2)C1)c1ccc(F)cc1 (configuration not stated) | -0.8 | 7.2 | -7.3 | 4.2 | 0.6 | -6.9 | /
Cc1cc(C)c2ccc(N)nc2c1O | -31.2 | 50.5* | -8.6 | 17.1 | 61.9* | 49.2* | 59.1*
C[C@H](c1ccccc1)N1C[C@@H](COCc2ccccc2)Oc2cc(N3CC[C@@H](N(C)C)C3)ccc2S1(=O)=O | 8.4 | / | / | / | / | 14.3 | /
CCN(CC)S(=O)(=O)c1ccc2oc(SCC(=O)Nc3cc(C)on3)nc2c1 | 5.9 | 42.8* | -9.9 | 10.9 | / | 11.6 | 52.9*
Cc1ccccc1NC(=O)CCC(=O)OCC(=O)c1cccc([N+](=O)[O-])c1 | 7.4 | 56.2* | -8.8 | 3.7 | 54.1* | 32.7 | 98.1*
O=C1NC(Cc2ccccc2)c2nc3ccc(F)cc3c(=O)n2-c2cc(Cl)ccc21 (configuration not stated) | / | 17.8 | 0.1 | / | / | / | /
O=C(COC(=O)c1cccnc1)c1ccc(Cl)c(Cl)c1 | 9.7 | 84.7* | -14.4 | 14.7 | 81.0* | 36.8 | 77.8*
CC(=O)c1ccc(N2CCN(C(=S)NCc3ccco3)CC2)cc1 | -4.6 | 44.8* | -2.6 | -4.3 | -3.4 | 2.3 | 2.9
Nc1ccc2c(c1)Cc1cc([N+](=O)[O-])ccc1-2 | 0.9 | 13.9 | -3.3 | -4.0 | 17.1 | 5.6 | /
COC(=O)c1cc(N=Nc2sc(N)nc2C)cc(C(=O)OC)c1 | 10.6 | 45.2* | -4.2 | 38.4 | 27.6 | 7.5 | 26.6
CC(=O)Oc1ccc(/C=C2/SC(=S)N(Cc3ccccc3)C2=O)cc1 | 13.8 | 46.8* | -6.6 | -93.4 | 50.2* | 27.9 | 71.7*

High-throughput results: PubChem BioAssay, several laboratories
